Drawing on ChEMBL document CHEMBL4725483, “Simultaneous Inhibition of SIRT2 Deacetylase and Defatty-Acylase Activities via a PROTAC Strategy” (ACS Med Chem Lett, 2020), this text covers Activity, IC50 and Ratio IC50 for four compounds.

Calls of active or inactive are those of the source. No cut-off for these calls is given here.

Assay [1] has as its target T1, Protein cereblon/NAD-dependent protein deacetylase sirtuin-2 (Homo sapiens) (UniProt Q8IXJ6+Q96SW2). As to the kind of experiment: Protac activity at CRBN/SIRT2 in human MCF7 cells assessed as SIRT2 degradation at 5 uM by immunoblot analysis. It counts as cell-based. A general note: In western blotting, separated proteins are transferred to a membrane and probed.
In assay [2] the target is T2, NAD-dependent protein deacetylase sirtuin-1 (Homo sapiens, UniProt Q96EB6).
T2 sequence (Q96EB6 whole entry): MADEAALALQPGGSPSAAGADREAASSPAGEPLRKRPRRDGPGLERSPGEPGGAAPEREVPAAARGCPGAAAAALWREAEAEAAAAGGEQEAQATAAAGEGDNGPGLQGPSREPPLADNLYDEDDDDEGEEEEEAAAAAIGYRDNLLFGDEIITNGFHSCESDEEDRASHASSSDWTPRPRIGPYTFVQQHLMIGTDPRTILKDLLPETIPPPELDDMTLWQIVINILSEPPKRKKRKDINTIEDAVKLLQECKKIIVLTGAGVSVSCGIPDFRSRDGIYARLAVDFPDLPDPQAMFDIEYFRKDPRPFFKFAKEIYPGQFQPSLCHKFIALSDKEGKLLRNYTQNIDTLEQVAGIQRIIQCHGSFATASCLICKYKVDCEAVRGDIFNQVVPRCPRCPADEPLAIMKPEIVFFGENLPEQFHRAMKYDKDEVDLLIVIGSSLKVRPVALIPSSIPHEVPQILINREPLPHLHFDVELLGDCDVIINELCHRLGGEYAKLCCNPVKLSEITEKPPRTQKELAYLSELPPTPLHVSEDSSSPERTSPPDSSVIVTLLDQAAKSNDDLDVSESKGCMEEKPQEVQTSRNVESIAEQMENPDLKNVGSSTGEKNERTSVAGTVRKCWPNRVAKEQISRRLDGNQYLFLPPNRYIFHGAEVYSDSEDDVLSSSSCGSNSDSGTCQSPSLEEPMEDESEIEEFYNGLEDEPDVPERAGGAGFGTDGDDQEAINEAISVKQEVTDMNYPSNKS
As to the kind of experiment: Inhibition of human SIRT1 deacetylation activity using H3K9Ac as substrate preincubated for 15 mins in presence of NAD+ followed by substrate addition by HPLC analysis. Put shortly:
(§1)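 In vitro sirtuin reaction mixture with compound at a range of concentrations. Compound was preincubated with NAD+ and the enzyme before the substrate peptide was added. IC50 taken from the concentration series.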

Assay [3] deals with T3, NAD-dependent protein deacetylase sirtuin-2 (Homo sapiens, UniProt Q8IXJ6).
T3 sequence (Q8IXJ6 whole entry): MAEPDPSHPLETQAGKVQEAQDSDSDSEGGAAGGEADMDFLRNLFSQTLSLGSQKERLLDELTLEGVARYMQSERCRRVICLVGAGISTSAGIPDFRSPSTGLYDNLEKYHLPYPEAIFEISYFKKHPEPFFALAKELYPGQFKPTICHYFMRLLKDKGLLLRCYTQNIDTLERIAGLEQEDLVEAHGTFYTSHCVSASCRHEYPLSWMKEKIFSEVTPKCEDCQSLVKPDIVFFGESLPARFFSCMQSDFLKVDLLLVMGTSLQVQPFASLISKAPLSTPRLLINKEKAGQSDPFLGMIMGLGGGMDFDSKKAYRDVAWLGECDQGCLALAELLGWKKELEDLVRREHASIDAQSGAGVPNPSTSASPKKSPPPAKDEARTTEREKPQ
As to the kind of experiment: Inhibition of human SIRT2 deacetylation activity using H3K9Ac as substrate preincubated for 15 mins in presence of NAD+ by HPLC analysis. The gist of the method:
as §1

The target in assay [4] is T3, NAD-dependent protein deacetylase sirtuin-2. As to the kind of experiment: Inhibition of human SIRT2 deacetylation activity using H3K9Ac as substrate in presence of NAD+ by HPLC analysis.
For assay [5] the target is unchanged. As to the kind of experiment: Inhibition of human SIRT2 defatty-acylation activity using peptide substrate preincubated in presence of NAD+ followed by substrate addition by HPLC analysis. Put shortly:
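SIRT2 defatty-acylase reaction with compound at a range of concentrations. Compound was preincubated with NAD+ and SIRT2 before the peptide substrate was added. IC50 derived from the dose series.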

Assay [6] has the same target. As to the kind of experiment: Inhibition of human SIRT2 defatty-acylation activity using peptide substrate in presence of NAD+ by HPLC analysis.
Assay [7] addresses T4, NAD-dependent protein deacetylase sirtuin-3, mitochondrial (Homo sapiens, UniProt Q9NTG7).
T4 sequence (Q9NTG7 whole entry): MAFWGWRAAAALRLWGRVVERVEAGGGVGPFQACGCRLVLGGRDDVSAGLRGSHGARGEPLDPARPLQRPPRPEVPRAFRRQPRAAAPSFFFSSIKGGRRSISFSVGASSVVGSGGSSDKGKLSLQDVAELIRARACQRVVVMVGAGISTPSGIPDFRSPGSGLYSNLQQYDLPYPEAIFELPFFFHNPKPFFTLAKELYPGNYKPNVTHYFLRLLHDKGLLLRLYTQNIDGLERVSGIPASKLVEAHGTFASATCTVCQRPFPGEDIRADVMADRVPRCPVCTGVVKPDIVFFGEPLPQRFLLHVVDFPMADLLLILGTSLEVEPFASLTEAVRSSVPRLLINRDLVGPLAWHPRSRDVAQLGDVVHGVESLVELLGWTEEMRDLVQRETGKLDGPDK
As to the kind of experiment: Inhibition of human SIRT3 deacetylation activity using H3K9Ac as substrate preincubated for 15 mins in presence of NAD+ followed by substrate addition by HPLC analysis. The gist of the method:
as §1

The target in assay [8] is NAD-dependent protein deacylase sirtuin-5, mitochondrial (Homo sapiens, UniProt Q9NXA8). As to the kind of experiment: Inhibition of human SIRT5 deacetylation activity using H3K9Ac as substrate preincubated for 15 mins in presence of NAD+ followed by substrate addition by HPLC analysis. The gist of the method:
as §1

For assay [9], the target named is NAD-dependent protein deacylase sirtuin-6 (Homo sapiens, UniProt Q8N6T7). As to the kind of experiment: Inhibition of human SIRT6 deacetylation activity using H3K9Ac as substrate preincubated for 15 mins in presence of NAD+ followed by substrate addition by HPLC analysis. Put shortly: as §1
NAD-dependent protein deacylase sirtuin-6, sequence (Q8N6T7 whole entry): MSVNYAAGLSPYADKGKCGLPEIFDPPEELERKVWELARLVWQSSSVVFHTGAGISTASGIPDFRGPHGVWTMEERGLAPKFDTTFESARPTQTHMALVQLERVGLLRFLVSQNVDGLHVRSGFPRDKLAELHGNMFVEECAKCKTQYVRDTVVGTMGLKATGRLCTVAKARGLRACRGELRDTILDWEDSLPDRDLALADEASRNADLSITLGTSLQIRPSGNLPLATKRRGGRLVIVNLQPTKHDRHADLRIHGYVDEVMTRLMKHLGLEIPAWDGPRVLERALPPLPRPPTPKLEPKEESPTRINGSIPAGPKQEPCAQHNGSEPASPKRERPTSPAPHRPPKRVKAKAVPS
For the next assay, the species on record is Homo sapiens. As to the kind of experiment: Selectivity ratio of IC50 for inhibition of human SIRT1 deacetylation activity to IC50 for inhibition of human SIRT2 deacetylation activity. The gist of the method: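 Ratio of SIRT1 deacetylase IC50 to SIRT2 deacetylase IC50, both measured with compound, NAD+ and enzyme preincubated before peptide substrate addition.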

The target of assay [10] is T5, Protein cereblon/NAD-dependent protein deacetylase sirtuin-1 (Homo sapiens) (UniProt Q96EB6+Q96SW2). As to the kind of experiment: Protac activity at CRBN/SIRT1 in human MCF7 cells assessed as SIRT1 degradation at 5 to 10 uM after 48 hrs by immunoblot analysis. It counts as cell-based. To be noted: dose microM 5-10, time 48.0 hrs. Put shortly: (§2)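 MCF7 or BT-549 cells exposed to inhibitor at the indicated concentrations for 48 h; SIRT1, SIRT2 and SIRT3 levels read by immunoblot.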
T5 sequence (Q96SW2 whole entry, looked up, one chain of several): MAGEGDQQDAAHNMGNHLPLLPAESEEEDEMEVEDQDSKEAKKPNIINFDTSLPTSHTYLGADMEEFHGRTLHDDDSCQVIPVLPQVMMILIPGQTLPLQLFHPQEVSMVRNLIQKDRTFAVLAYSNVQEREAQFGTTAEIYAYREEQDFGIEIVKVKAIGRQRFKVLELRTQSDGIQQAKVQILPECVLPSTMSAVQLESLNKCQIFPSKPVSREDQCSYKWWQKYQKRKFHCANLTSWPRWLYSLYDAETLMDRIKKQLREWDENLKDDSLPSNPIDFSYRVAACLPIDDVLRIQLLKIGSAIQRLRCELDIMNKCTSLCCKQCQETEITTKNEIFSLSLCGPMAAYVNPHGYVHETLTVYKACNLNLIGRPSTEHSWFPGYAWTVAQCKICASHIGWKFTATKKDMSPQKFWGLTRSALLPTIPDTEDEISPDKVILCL

The target of assay [11] is T5, Protein cereblon/NAD-dependent protein deacetylase sirtuin-1 (Homo sapiens). As to the kind of experiment: Protac activity at CRBN/SIRT1 in human BT549 cells assessed as SIRT1 degradation at 5 to 10 uM after 48 hrs by immunoblot analysis. It counts as cell-based. To be noted: BT-549, dose microM 5-10, time 48.0 hrs. The gist of the method:
as §2

The target in assay [12] is T1, Protein cereblon/NAD-dependent protein deacetylase sirtuin-2 (Homo sapiens). As to the kind of experiment: Protac activity at CRBN/SIRT2 in human MCF7 cells assessed as SIRT2 degradation at 5 to 10 uM after 48 hrs by immunoblot analysis. The format is cell-based. Conditions: dose microM 5-10, time 48.0 hrs. The gist of the method: (§3)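 Cells exposed to compound at the indicated concentrations for 48 h. SIRT1, SIRT2 and SIRT3 levels were read by immunoblot.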

The target is the same in assay [13]. As to the kind of experiment: Protac activity at CRBN/SIRT2 in human BT549 cells assessed as SIRT2 degradation at 5 to 10 uM after 48 hrs by immunoblot analysis. It counts as cell-based. Conditions: BT-549, dose microM 5-10, time 48.0 hrs. The gist of the method: as §3
Assay [14] concerns the target T6, Protein cereblon/NAD-dependent protein deacetylase sirtuin-3, mitochondrial (Homo sapiens) (UniProt Q9NTG7+Q96SW2). As to the kind of experiment: Protac activity at CRBN/SIRT3 in human MCF7 cells assessed as SIRT3 degradation at 5 to 10 uM after 48 hrs by immunoblot analysis. Conditions: dose microM 5-10, time 48.0 hrs. It counts as cell-based. Put shortly:
as §2

For assay [15], the target named is T6, Protein cereblon/NAD-dependent protein deacetylase sirtuin-3, mitochondrial (Homo sapiens). As to the kind of experiment: Protac activity at CRBN/SIRT3 in human BT549 cells assessed as SIRT3 degradation at 5 to 10 uM after 48 hrs by immunoblot analysis. The format is cell-based. To be noted: BT-549, dose microM 5-10, time 48.0 hrs. The gist of the method:
as §2

Assay [16] addresses T1, Protein cereblon/NAD-dependent protein deacetylase sirtuin-2 (Homo sapiens). As to the kind of experiment: Protac activity at CRBN/SIRT2 in human MDA-MB-231 cells assessed as SIRT2 degradation after 48 hrs by immunoblot analysis. The format is cell-based. The gist of the method: (§4)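 In MDA-MB-231 and MDA-MB-468 cells, SIRT2 was assessed by immunoblot after compound treatment.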

The target is the same in assay [17]. As to the kind of experiment: Protac activity at CRBN/SIRT2 in human MDA-MB-468 cells assessed as SIRT2 degradation after 48 hrs by immunoblot analysis. It counts as cell-based. The gist of the method:
as §4

The target is the same in assay [18]. As to the kind of experiment: Protac activity at CRBN/SIRT2 in human MCF7 cells assessed as SIRT2 degradation at 10 uM by immunoblot analysis. It counts as cell-based. To be noted: TDE = time-dependent effect. Put shortly: (§5)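 MCF7 cells treated at a fixed concentration (10 or 25 μM) and harvested at several incubation times; SIRT2 level read by immunoblot.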

Assay [19] has the same target. As to the kind of experiment: Protac activity at CRBN/SIRT2 in human MCF7 cells assessed as SIRT2 degradation at 25 uM by immunoblot analysis. It counts as cell-based. The gist of the method:
as §5

The target is the same in assay [20]. As to the kind of experiment: Protac activity at CRBN/SIRT2 in human HEK293T cells stably expressing flag-tagged K-Ras4a assessed as inhibition of SIRT2 defatty-acylation at 10 uM incubated for 42 hrs followed by Alkyne-14 addition and measured after 6 hrs by immunoprecipitation based assay. The format is cell-based. To be noted: HEK-293T. Put shortly:
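HEK 293T cells stably expressing Flag-tagged K-Ras4a-G12V were treated for 42 h, then labelled with 50 μM Alk-14 for a further 6 h. K-Ras4a was immunoprecipitated via Flag, and a fluorescent dye was attached by click chemistry. NH2OH removed cysteine fatty acylation. Lysine fatty acylation was read by in-gel fluorescence and quantified relative to DMSO.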

In a further assay the test system is MCF7. As to the kind of experiment: Cytotoxicity against human MCF7 cells assessed as reduction in cell viability after 72 hrs. It counts as functional, cell-based. The gist of the method:
(§6)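 Cells incubated with compound or thalidomide for 72 h; cell viability read out at the end of exposure.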

A further assay relates to MDA-MB-231. As to the kind of experiment: Cytotoxicity against human MDA-MB-231 cells assessed as reduction in cell viability after 72 hrs. It counts as functional, cell-based. The gist of the method: as §6

T1 sequence (Q96SW2 whole entry, looked up, one chain of several): as above
NAD-dependent protein deacylase sirtuin-5, mitochondrial, sequence (Q9NXA8 whole entry): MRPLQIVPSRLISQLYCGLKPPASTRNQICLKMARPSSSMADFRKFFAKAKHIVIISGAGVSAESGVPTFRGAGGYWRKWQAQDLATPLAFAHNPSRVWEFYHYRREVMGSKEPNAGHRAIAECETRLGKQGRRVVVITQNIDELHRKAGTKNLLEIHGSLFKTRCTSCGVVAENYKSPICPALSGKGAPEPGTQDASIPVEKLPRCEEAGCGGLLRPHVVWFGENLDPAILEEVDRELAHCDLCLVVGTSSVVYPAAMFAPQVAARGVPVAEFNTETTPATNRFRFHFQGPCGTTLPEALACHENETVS
T6 sequence (Q96SW2 whole entry, looked up, one chain of several): as the sequence (Q96SW2 whole entry, looked up, one chain of several) above

For `O=C(O)CCOCCOCCOCCOCCNc1cccc2c1C(=O)N(C1CCC(=O)NC1=O)C2=O` (centres undefined), the result in assay [1] was inactive.

In the case of `CCCCCCCCCCCCCC(=S)NCCCC[C@H](NC(=O)CCOCCOCCNc1cccc2c1C(=O)N(C1CCC(=O)NC1=O)C2=O)C(=O)Nc1ccccc1` (some centres undefined), the IC50 in assay [2] is 37 µM; in assay [3], 0.069 µM; in assay [4], 0.12 µM; in [5], 0.17 µM; in assay [6], more than 83 µM; in assay [7] it was more than 83 µM. Moreover, the IC50 in assay [8] and in assay [9] was more than 83 µM in each case. Further, in the assay filed under Homo sapiens, the Ratio IC50 came out at 500. For the same compound, the outcome in assay [10], in assay [11], in [14], in assay [15] and in assay [19] was inactive. In addition, the result in [12], in assay [13], in assay [16] and in [17] was Active. The Activity entry in [18] was “Tde”.

Regarding `CCCCCCCCCCCCCC(=S)NCCCC[C@H](NC(=O)CCOCCOCCOCCOCCNc1cccc2c1C(=O)N(C1CCC(=O)N(C)C1=O)C2=O)C(=O)Nc1ccccc1` (some centres undefined), the result in assay [1] was inactive.

Turning to `CCCCCCCCCCCCCC(=S)NCCCC[C@H](NC(=O)OCc1ccccc1)C(=O)Nc1ccccc1`, the IC50 in assay [7], in [8] and in assay [9] was more than 83 µM each time. The result in assay [12], in [13] and in assay [20] was inactive. For the same compound, the outcome in the assay with MCF7 and in the assay with MDA-MB-231 was Active.

Broadly, the IC50 is the midpoint of a concentration-inhibition curve.
